This is an account of results in ChEMBL document CHEMBL1121718, “Novel tetracyclic spiropiperidines. 1. 3-Aryl-1,3-dihydrospiro[benzo[c]thiophene-1,4'-piperidines] as potential antidepressants” (1981).

Assay [1] deals with Mus musculus. Put plainly: Antidepressant activity was measured by the inhibition of tetrabenazine (TBZ) ptosis in mice after i.p. administration. The assay is classed as functional. To be noted: ip. In outline: (§1)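 Male Charles River CD-1 mice (20–30 g), groups of five, dosed ip with compound in distilled water plus a few drops of Tween 80. Tetrabenazine methanesulfonate was given at 40 mg/kg ip 30 min later. After another 30 min, ptosis was scored 0–2 (eyes open, half-open, closed). ED50 and 95% confidence intervals came from linear regression of the scores.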

In assay [2] the test system is Mus musculus. Kind of assay: Antidepressant activity was measured by the inhibition of tetrabenazine ptosis in mice after po administration. It is filed as functional. Summed up:
(§2)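 Male Charles River CD-1 mice (20–30 g), groups of five, dosed orally with compound in distilled water plus a few drops of Tween 80. Tetrabenazine methanesulfonate was given at 40 mg/kg ip 60 min later. After another 30 min, ptosis was scored 0–2 (eyes open, half-open, closed). ED50 and 95% confidence intervals came from linear regression of the scores.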

In assay [3] the test system is Rattus norvegicus. Kind of assay: Antidepressant activity was measured by the potentiation of head twitching induced by 5-hydroxy-tryptophan in pargyline-pretreated rats after ip administration. It is filed as functional. In outline:
(§3)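 Male Wistar rats (150–200 g), six per group (ten per dose in dose-range runs), received pargyline HCl 75 mg/kg sc 4 h before testing. Compound in distilled water plus Tween 80 was given ip 30 min before, then L-5-HTP 1.0 mg/kg ip. From 5 min after 5-HTP, rats were observed 15 min for head twitching with coarse tremors. Results are percent potentiation normalized to vehicle; ED50 with 95% limits by linear regression.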

Assay [4] has as its system Mus musculus. Put plainly: Antidepressant activity was measured by the inhibition of tetrabenazine (TBZ) ptosis in mice after ip administration. It is filed as functional. In outline: as §1
The subject of assay [5] is Mus musculus. Put plainly: Antidepressant activity was measured by the inhibition of tetrabenazine (TBZ) ptosis in mice after po administration. It is filed as functional. Summed up:
as §2

Assay [6] relates to Rattus norvegicus. Kind of assay: Antidepressant activity was measured by the potentiation of head twitching induced by 5-hydroxy-tryptophan in pargyline-pretreated rats after ip administration; d= Seizures before 5-HTP dosing. The assay is classed as functional, organism-based. Summed up:
as §3

Assay [7] concerns Mus musculus. Put plainly: Antidepressant activity was measured by the inhibition of tetrabenazine (TBZ) ptosis in mice after po administration […]. It is filed as functional.
For assay [8], the system named is Rattus norvegicus. Put plainly: Antidepressant activity was measured by the potentiation of head twitching induced by 5-hydroxy-tryptophan in pargyline-pretreated rats after ip administration;d=Seizures before 5-HTP dosing. The assay is classed as functional, organism-based. Summed up: as §3
In assay [9] the test system is Rattus norvegicus. Put plainly: Antidepressant activity was measured by the potentiation of head twitching induced by 5-hydroxy-tryptophan in pargyline-pretreated rats after po administration.

The term ED50 denotes the midpoint of the dose-response relation. `FC(F)(F)c1cccc(C2SC3(CCNCC3)c3ccccc32)c1` (stereo not given): the ED50 in the assay with Mus musculus [1] is 1.2 mg/kg; in the assay with Mus musculus [2], 1.7 mg/kg.
As to `Cc1ccc(C2SC3(CCN(C)CC3)c3ccccc32)cc1` (stereo not given), the figures for the ED50 with Mus musculus [1] and with Rattus norvegicus [3] were roughly 3 mg/kg and 1 mg/kg, respectively.
Take `Clc1ccccc1C1SC2(CCNCC2)c2ccccc21` (stereo not given): the values for the ED50 in the assay with Mus musculus [2] and with Rattus norvegicus [3] were 2.2 mg/kg and 4.4 mg/kg, respectively.
Regarding `CN(C)CCCN1c2ccccc2CCc2ccc(Cl)cc21` [CLOMIPRAMINE], the median effective dose (ED50) worked out at 0.73 mg/kg in the assay with Mus musculus [4], 3.5 mg/kg in the assay with Mus musculus [5] and 3.1 mg/kg in the assay with Rattus norvegicus [3].
As to `CN(C)CCC=C1c2ccccc2CCc2ccccc21` [AMITRIPTYLINE], the ED50 was determined as 1.5 mg/kg with Mus musculus [1], 7.8 mg/kg in the assay with Mus musculus [2] and 7.1 mg/kg in the assay on Rattus norvegicus [3].
For `CN1CCC2(CC1)SC(c1ccccc1Cl)c1ccccc12` (stereo not given), in that order: 0.6 mg/kg, 3.6 mg/kg and 10.1 mg/kg.
As to `CN1CCC2(CC1)SC(c1ccccc1)c1ccc(F)cc12` (stereo not given), the results for the ED50 in the assay with Mus musculus [1], in the assay on Mus musculus [2] and in the assay on Rattus norvegicus [3] were 1.8 mg/kg, 2.8 mg/kg and greater than 10 mg/kg, respectively.
For `Cc1ccc(C2SC3(CCNCC3)c3ccccc32)cc1` (stereo not given), in that order: 0.69 mg/kg, 3.6 mg/kg and 0.16 mg/kg.
For `Fc1ccccc1C1SC2(CCNCC2)c2ccccc21` (stereo not given), in that order: 0.78 mg/kg, 6.6 mg/kg and 3.9 mg/kg.
With `Br.CN1CCC2(CC1)SC(c1cccc(Cl)c1)c1ccccc12` (stereo not given), the ED50 entry in the assay with Rattus norvegicus [6] is “Seizures before dosing”; in the assay on Mus musculus [1], 0.9 mg/kg; with Mus musculus [2], 1.3 mg/kg.
With `c1ccc(C2SC3(CCNCC3)c3ccccc32)cc1` (stereo not given), the ED50 with Mus musculus [7] was found to be 1.1 mg/kg; in the assay with Mus musculus [1], 1.1 mg/kg; with Rattus norvegicus [3] it was 3 mg/kg.
As for `CNCCCN1c2ccccc2CCc2ccccc21` [DESIPRAMINE], the figures for the ED50 with Mus musculus [4], with Mus musculus [5] and in the assay with Rattus norvegicus [3] were 0.8 mg/kg, 1.6 mg/kg and greater than 10 mg/kg, respectively.
As for `Clc1ccc(C2SC3(CCNCC3)c3ccccc32)c(Cl)c1` (stereo not given), the ED50 with Mus musculus [1] came out at 2.4 mg/kg; in the assay on Mus musculus [2], 3.8 mg/kg; in the assay on Rattus norvegicus [3], 2.2 mg/kg.
Take `Br.Cc1cccc(C2SC3(CCN(C)CC3)c3ccccc32)c1` (stereo not given): the ED50 with Mus musculus [1] is roughly 20 mg/kg; in the assay with Rattus norvegicus [3] it was greater than 2 mg/kg.
Regarding `CN1CCC2(CC1)SC(c1cccc(F)c1)c1ccccc12` (stereo not given), the ED50 in the assay on Mus musculus [1] was 0.83 mg/kg; in the assay on Mus musculus [2], 3.3 mg/kg; with Rattus norvegicus [3], greater than 10 mg/kg.
For `Fc1ccc(C2SC3(CCNCC3)c3ccccc32)cc1` (stereo not given), in that order: 0.67 mg/kg, 2.1 mg/kg and 0.32 mg/kg.
Turning to `Fc1cccc(C2SC3(CCNCC3)c3ccccc32)c1` (stereo not given), the figures for the ED50 with Mus musculus [2] and in the assay with Rattus norvegicus [3] were 3.1 mg/kg and 0.16 mg/kg, respectively.
Take `CN1CCC2(CC1)SC(c1ccc(Cl)cc1)c1ccccc12` (stereo not given): the ED50 in the assay on Mus musculus [1] is 1.3 mg/kg; in the assay with Mus musculus [2], 1.4 mg/kg; with Rattus norvegicus [3], 0.4 mg/kg.
For `Clc1ccc(C2SC3(CCNCC3)c3ccccc32)cc1Cl` (stereo not given), the ED50 with Mus musculus [2] is 0.82 mg/kg; with Rattus norvegicus [3], 0.4 mg/kg.
`CN1CCC2(CC1)SC(c1ccc(Cl)c(Cl)c1)c1ccccc12` (stereo not given): the median effective dose (ED50) with Mus musculus [1] stood at 3.5 mg/kg; in the assay on Mus musculus [2] it was 6.1 mg/kg; in the assay on Rattus norvegicus [3], 0.58 mg/kg.
For `CN1CCC2(CC1)SC(c1ccc(F)cc1)c1ccccc12` (stereo not given), in that order: 1.4 mg/kg, 3.1 mg/kg and 1.5 mg/kg.
`CN1CCC2(CC1)SC(c1ccccc1)c1ccccc12` (stereo not given): the values for the ED50 in the assay on Mus musculus [4], with Mus musculus [5] and with Rattus norvegicus [3] were 2.5 mg/kg, 4.6 mg/kg and 3.4 mg/kg, respectively.
Consider `Clc1cccc(C2SC3(CCNCC3)c3ccccc32)c1` (stereo not given), for which the ED50 entry in the assay on Rattus norvegicus [8] was “Seizures before dosing”; with Mus musculus [1], 0.52 mg/kg; with Mus musculus [2] it was 1.8 mg/kg.
With `CN1CCC2(CC1)SC(c1cccc(C(F)(F)F)c1)c1ccccc12` (stereo not given), the ED50 with Mus musculus [1] worked out at 0.73 mg/kg; in the assay with Mus musculus [2], 1.6 mg/kg; in the assay on Rattus norvegicus [3] it was 0.52 mg/kg.
With `Clc1ccc(C2SC3(CCNCC3)c3ccccc32)cc1` (stereo not given), the ED50 came to 2.1 mg/kg in the assay on Mus musculus [1], 1.6 mg/kg in the assay on Mus musculus [2], 0.78 mg/kg in the assay on Rattus norvegicus [9] and 0.03 mg/kg in the assay with Rattus norvegicus [3].
As to `Cc1ccccc1C1SC2(CCNCC2)c2ccccc21` (stereo not given), the ED50 was found to be 1.4 mg/kg in the assay with Mus musculus [2] and 2.8 mg/kg in the assay on Rattus norvegicus [3].
Consider `Cc1ccccc1C1SC2(CCN(C)CC2)c2ccccc21` (stereo not given), for which the ED50 with Mus musculus [1] was 0.77 mg/kg; in the assay with Mus musculus [2], 1.3 mg/kg; in the assay with Rattus norvegicus [3], greater than 10 mg/kg.
As to `Cc1cccc(C2SC3(CCNCC3)c3ccccc32)c1` (stereo not given), the ED50 is 1.9 mg/kg in the assay on Mus musculus [1], 2.9 mg/kg in the assay on Mus musculus [2] and 0.71 mg/kg in the assay with Rattus norvegicus [3].
For `Br.CN1CCC2(CC1)SC(c1ccc(Cl)cc1Cl)c1ccccc12` (stereo not given), in that order: 1.6 mg/kg, 3.8 mg/kg and 0.91 mg/kg.
For the compound `CNCCC(Oc1ccc(C(F)(F)F)cc1)c1ccccc1` (stereo not given) [FLUOXETINE], in the assay on Rattus norvegicus [3], the ED50 came out at 0.6 mg/kg.
Consider `Br.CN1CCC2(CC1)SC(c1ccccc1F)c1ccccc12` (stereo not given), for which the ED50 in the assay on Mus musculus [1] is 3 mg/kg; in the assay with Mus musculus [2] it was 2.1 mg/kg; in the assay with Rattus norvegicus [3] it was greater than 10 mg/kg.
